Data set [1] has as its system Radical scavenging activity. Briefly: Antioxidant activity assessed as DPPH radical scavenging activity after 30 mins. Format: functional. In outline: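 Compound (500–0.48 µg/mL) mixed with DPPH, held 30 min at 25 °C in the dark, absorbance read at 517 nm. AA% = 100 − [(ABS_T − ABS_B)×100/ABS_C], with a compound + ethanol blank and a DPPH + ethanol negative control.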

Data set [2] has as its system Erythrocyte. Briefly: Antioxidant activity against H2O2-induced oxidative stress in human erythrocyte membrane at 12.5 to 100 uM treated for 30 mins prior to H2O2 challenge measured after 3 hrs. It is filed as functional, cell membranes. In outline: (§1)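 Erythrocytes from blood-bank samples, washed in saline phosphate with 1 mM NaN3 at 4 °C, plasma and white cells removed. Preincubated with compound 30 min at 37 °C, then brought to 2% haematocrit in PBS. Stress induced by H2O2 (300 μM), 3 h at 37 °C. Absorbance read at 540 nm. Mean ± S.D. of three experiments in duplicate.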

The nature of data set [3]: Toxicity against human erythrocytes assessed as hemolytic rate after 1 hr by haemolytic assay. It is filed as cell-based, Erythrocyte. To be noted: read-out: Activity. In outline: (§2)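 Erythrocytes from blood banks suspended as a 2% saline suspension. Incubated 1 h with compound (50–0.419 µg/mL). Triton X (5 mg/mL) used as positive control. Absorbance read at 450 nm. ANOVA with Tukey test, p < 0.05.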

Data set [4] is described as follows: Toxicity against human erythrocytes assessed as disruption of cell membrane after 1 hr by haemolytic assay. It is filed as cell-based, Erythrocyte. Put shortly:
as §2

The nature of data set [5]: Genotoxicity in human T lymphocytes assessed as proportion of cells without DNA damage at 50 uM after 1 hr by comet assay (reference value: 90%). It is filed as toxicity, cell-based. To be noted: t-cell.
Data set [6] concerns Mus musculus. Briefly: Acute toxicity in Swiss mouse assessed as agitation at 2000 mg/kg, po administered as single dose measured during 14 days after drug exposure. Format: organism-based. As to conditions: in vivo, 336 h. Set-up: dose 2000 mg/kg, route oral. In outline: (§3)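 Female Swiss mice (eight weeks old, specific pathogen-free, kept at 22 °C with food and water ad libitum, acclimatised five days) were tested under OECD Test Guideline 423. Each received a single dose by oral gavage, n = 3. The starting dose came from the ICCVAM prediction model using 3T3 neutral red uptake IC50. Animals were observed individually during the first 30 min and periodically over 24 h, especially the first 4 h, then daily for 14 days.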

Data set [7] in a line: Myelosuppressive activity against Swiss mouse CFU-GM cells assessed as inhibition of cell growth and differentiation after 7 days. Format: cell-based. As to conditions: 168 h. In outline: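 Swiss mouse bone marrow cells (1×10^5) in agar with 2× DMEM, mouse GM-CSF and bovine serum. Ethanolic compound solutions (534–4.17 μM) added, medium-only negative control. Incubated seven days, then CFU-GM colonies counted under 32× magnification. ANOVA.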

For data set [8], the system named is Mus musculus. Briefly: Acute toxicity in Swiss mouse assessed as depression at 2000 mg/kg, po administered as single dose measured during 14 days after drug exposure. It is filed as organism-based. Set-up: dose 2000 mg/kg, route oral. As to conditions: in vivo, 336 h. Put shortly:
as §3

Data set [9] in a line: Acute toxicity in po dosed Swiss mouse administered as single dose measured for 14 days after drug exposure. Format: organism-based. As to conditions: in vivo. In outline:
as §3

Data set [10] in a line: Genotoxicity in human T lymphocytes assessed as proportion of cells without DNA damage at 25 uM after 1 hr by comet assay (reference value: 90%). To be noted: t-cell. Format: toxicity, cell-based.
Data set [11] is described as follows: Genotoxicity in human T lymphocytes assessed as proportion of cells with DNA damage at 50 uM after 1 hr by comet assay (reference value: 10%). It is filed as toxicity, cell-based. As to conditions: t-cell.
In data set [12] the test system is Mus musculus. In words: Acute toxicity in Swiss mouse assessed as animal's death at 2000 mg/kg, po administered as single dose measured during 14 days after drug exposure. It is filed as organism-based. The arrangement: dose 2000 mg/kg, route oral. As to conditions: in vivo, 336 h. Put shortly: as §3
Data set [13] is described as follows: Genotoxicity in human T lymphocytes assessed as proportion of cells with DNA damage at 25 uM after 1 hr by comet assay (reference value: 10%). It is filed as toxicity, cell-based. To be noted: t-cell.
A short description of data set [14]: Genotoxicity in human T lymphocytes assessed as proportion of cells with DNA damage at 100 uM after 1 hr by comet assay (reference value: 10%). It is filed as toxicity, cell-based. As to conditions: t-cell.
A short description of data set [15]: Genotoxicity in human T lymphocytes assessed as proportion of cells without DNA damage at 100 uM after 1 hr by comet assay (reference value: 90%). It is filed as toxicity, cell-based. To be noted: t-cell.
A short description of data set [16]: Toxicity against human erythrocytes assessed as hemolytic potential after 1 hr by haemolytic assay. Format: cell-based, Erythrocyte. As to conditions: read-out: Activity. In outline: as §2
A short description of data set [17]: Pro-oxidant activity in H2O2-stimulated human erythrocyte membrane assessed as increase in hemolysis at >35 uM treated for 30 mins prior to H2O2 challenge measured after 3 hrs. Format: ADME, cell-based. In outline:
as §1

Experimental findings from ChEMBL document CHEMBL2346605, “4-Nerolidylcatechol and its synthetic analogues: antioxidant activity and toxicity evaluation” (Eur J Med Chem, 2013) are described below.

pIC50: −log10 of the molar value. In brackets after ≈: the same amount, converted by molar mass. Activity calls are given as the source filed them. The rule behind the calls is not given here.

In the case of `CC(C)=CCC/C(C)=C/CNc1ccccc1`, the result in data set [1] and in data set [2] was Active. Moreover, in [3], the hemolysis at 1 h is less than 5%. Also, the 50% inhibitory concentration (IC50) at 1 hr in [4] was less than 0.419 µg/mL.
On to `CC(C)=CCC/C(C)=C/CNc1ccc2c(c1)OCO2`, for which the outcome in [1] and in [2] was Active. Moreover, the hemolysis at 1 h in data set [3] is less than 5%. For the same molecule, the IC50 at 1 hr in data set [4] is 18.3 µg/mL (≈ 67.1 µM).
For the molecule `CC(C)=CCC/C(C)=C/CN(c1ccc(O)cc1)S(C)(=O)=O`, the result in data set [2] was Active. Further, in [3], the hemolysis at 1 h was less than 5%. Also, the IC50 at 1 hr in data set [4] is less than 0.419 µg/mL.
Consider `CC(C)=CCC/C(C)=C/CNc1ccc(O)cc1`, for which the result in [1] and in data set [2] was Active. For the same molecule, the Activity is recorded as 72% in data set [5]; “Toxic” in [6]; “Toxic” in data set [8]; 78% in data set [10]; 28% in data set [11]; “Non-toxic” in data set [12]. Moreover, the Activity came out at 22% in [13], 30% in data set [14] and 70% in data set [15]. For the same molecule, the pIC50 in data set [7] is 3.34. The hemolysis at 1 h in [3] was less than 5%. In data set [9], this molecule gave an LD50 at 336 h greater than 2000 mg/kg. Besides, the IC50 at 1 hr in data set [4] is less than 0.419 µg/mL.
`CC(C)=CCC/C(C)=C/CNc1cc(C)nn1C`: the figures for the hemolysis at 1 h in data set [16] and in data set [3] were 75% and greater than 5%, respectively. Moreover, the outcome in data set [1] was Active. The Activity entry in data set [17] is listed as “Toxic”. Moreover, the IC50 at 1 hr in [4] worked out at 1.76 µg/mL (≈ 7.11 µM).

One may read the IC50 as the point on the concentration scale where inhibition reaches its midpoint. The term pIC50 denotes the negative decadic logarithm of the IC50, by convention in mol/L. A word on the LD50: it is the dose expected to kill half of the subjects tested. Read a low LD50 as greater toxicity.
